# Only some compounds are listed: those with a hit (about 3.7% of all), similar ones and a draw of the others.
# MC4R barr agon – activates human MC4R beta-arrestin recruitment | U2OS MC4R beta-arrestin complementation, luminescence; percent of melanotan II response, DMSO zero | activation, % at 8.9 µM | 360,000 compounds, 0.98% hits | AID 540308;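 active = activation above a per-plate cutoff, the mean activation of sample wells on that plate plus 3 SD, cut at about 8% in these data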
# Target sequence (P32245 whole entry, looked up): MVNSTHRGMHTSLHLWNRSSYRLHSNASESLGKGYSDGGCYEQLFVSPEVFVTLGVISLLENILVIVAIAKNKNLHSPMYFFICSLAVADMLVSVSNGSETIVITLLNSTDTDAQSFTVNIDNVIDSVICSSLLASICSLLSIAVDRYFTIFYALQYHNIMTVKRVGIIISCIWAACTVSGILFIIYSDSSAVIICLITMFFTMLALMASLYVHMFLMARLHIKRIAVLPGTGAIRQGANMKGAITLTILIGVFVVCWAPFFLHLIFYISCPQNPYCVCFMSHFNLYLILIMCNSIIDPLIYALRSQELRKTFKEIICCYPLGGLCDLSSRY
# Myeloid diff 2 – myeloid differentiation induction. ER-HoxA9 myeloid progenitors, lysozyme-GFP differentiation, flow cytometry. calls only at 10 µM. 360,000 compounds, 1% hits. AID 624256;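 active = normalized GFP-positive differentiation at or above the plate's own cutoff, the solvent-only control mean plus 3 SD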;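 note: cells exposed to compound for four days before flow analysis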
# MC4R antagonist – antagonists of human melanocortin 4 receptor (MC4R). MC4R-expressing cells, MTII-stimulated cAMP, LANCE TR-FRET. inhibition, % at 6.5 µM. 360,000 compounds, 0.48% hits. AID 540295;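 active = inhibition above its plate's cutoff, the mean of tested wells on that plate plus 3 SD, cut at about 29% in these data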;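 note: 0% = Melanotan II alone and 100% = Melanotan II plus saturating MCL0020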
#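 Material: U2OS-MC4R stable cell line | Reagent: Melanotan II challenge after compound preincubation | Doses: One concentration, 6.5 µM nominal | Incubation: 30-min compound preincubation, 1-h Melanotan II challenge, 1-h detection, room temperature | Signal: TR-FRET cAMP assay | Replicates: One well per compound, no replicates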
# Granule exo inh – lytic granule exocytosis inhibition | 360,000 compounds, 0.66% hits | inhibition, % at 10 µM | TALL-104 LAMP-1 surface exposure, flow cytometry; cells stimulated with thapsigargin and PMA | AID 651702;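 active = inhibition above about 55%, limit read from the data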
# EBI2 antag – blocks human EBI2 receptor beta-arrestin signaling | EBI2 beta-arrestin recruitment, luminescence, 7a,25-OHC stimulated | 360,000 compounds, 0.81% hits | P32249 | inhibition, % at 5 µM | AID 651636; in the data active = inhibition above about 38%;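 note: enzyme fragment complementation signal reports receptor beta-arrestin coupling in cells; 0% = agonist plus DMSO wells and 100% = wells without agonist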
# Exocytosis CP01 – blocks lytic granule exocytosis | inhibition, % at 10 µM | TALL-104 cells, LAMP-1 externalization, flow cytometry; stimulated with PMA plus thapsigargin | shares compounds with Granule exo inh | AID 651954 | 1,500 compounds, 11% hits; in the data active = inhibition above about 60%;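 note: 0% = stimulated vehicle wells and 100% = unstimulated wells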
# The depositor's hits bear a star; i = inactive; ? = inconclusive; . = no result shown.
SMILES,MC4R barr agon,Myeloid diff 2,MC4R antagonist,Granule exo inh,EBI2 antag,Exocytosis CP01
CC(=O)N(CCC(Cc1ccccc1)c1ccc2c(c1)OCO2)Cc1ccc(Cl)cc1 (stereo not given),-1.8,i,6.1,89.6*,26.1,19.3
CCCNC(=O)N1C[C@H](O)COC[C@@H]2O[C@@H](CC(=O)NCCCN3CCOCC3)CC[C@H]21,.,i,.,6.4,0.2,.
CC1CCN(c2nc(-c3ccccc3O)nc3ccccc23)CC1,-0.5,i,2.6,59.0*,-26.8,-15.1
CCS(=O)(=O)N1CCC(NC(=O)C(Cc2cc(OC)ccc2OC)NC(C)=O)CC1 (stereo not given),-1.5,i,-1.9,0.3,-2.7,.
O=C(c1ccc(F)cc1)N1CCN(S(=O)(=O)c2ccc(Br)cc2)CC1,-2.6,i,5.1,-2.1,5.7,.
O=[N+]([O-])/C=C/c1cn(Cc2ccccc2)c2ccccc12,0.9,i,0.1,17.6,-25.8,.
Cc1ccc(Cl)cc1-c1cc(C(=O)NCc2ccc(C(F)(F)F)cc2)[nH]n1,0.6,i,-8.8,96.2*,30.5,102.6*
O=C(NN(c1ccccc1)c1ccccc1)c1ccc([N+](=O)[O-])o1,-0.6,i,4.3,-1.0,-14.2,.
NS(=O)(=O)c1ccc(CCNC(=O)CSc2ccsc2[N+](=O)[O-])cc1,0.9,i,-2.6,0.0,2.0,.
COc1ccc(-c2noc(CCC(=O)NCCc3ccccc3)n2)cc1OC,-0.3,i,8.8,3.0,3.8,.
CCOC(=O)Nc1ccc2c(c1)N(C(=O)CCN(CC)CC)c1ccccc1S2=O (stereo not given),-1.4,i,14.3,72.9*,39.9,-7.7
CC(C)C[C@@H](CN1CCCC1CN1C(=S)NC[C@@H]1Cc1ccc(O)cc1)N1C[C@H](Cc2ccccc2)N(CC2CCCCCC2)C1=S (stereo not given in full),-0.1,i,12.3,13.9,17.6,.
O=C(COC(=O)C1C2CC3OC(=O)C1C3C2)Nc1cccc(C(F)(F)F)c1 (stereo not given),-3.2,i,-0.9,-6.7,0.5,.
c1ccc(CC2CCN(c3ncnc4sccc34)CC2)cc1,-1.6,i,8.3,63.1*,-3.2,-10.8
c1ccc(Oc2nc(-c3cccnc3)nc3ccccc23)cc1,0.2,i,-1.0,82.6*,1.6,-3.3
O=c1[nH]c2ccccc2c(O)c1-c1ccccc1[N+](=O)[O-],-3.7,i,-0.6,1.5,-9.4,.
CCN(CC)S(=O)(=O)c1cc(NC(=O)CNc2cccc(S(=O)(=O)N3CCOCC3)c2)ccc1C,-0.8,i,2.4,57.0*,1.2,-4.7
CC(=O)c1sc2nc(C)c3c(c2c1N)CCCC3,-2.1,i,-8.8,62.3*,-3.9,-5.2
CCOC(=O)[C@]12CCC=C1N(Cc1ccc(Cl)cc1Cl)C(=O)[C@H](CC(=O)NCc1cccc3ccccc13)C2,.,i,.,-0.5,12.2,.
COc1ccc(CCN(C)CCCN2CC(c3ccccc3)CC2=O)cc1OC (stereo not given),-2.0,i,0.6,3.4,-1.6,.
COc1ccc(N(C)C(=O)CN(C)S(=O)(=O)c2ccc3c(c2)c(=O)n(C)c(=O)n3C)c(OC)c1,-2.1,i,4.9,-4.8,-8.6,.
Cc1cc(=O)[nH]c(-n2ncc(C#N)c2N)n1,0.8,i,2.1,-0.5,-2.3,.
CCC12C(=Nc3c(Cl)cccc31)C[C@@H]1CCN3C(=O)CCC[C@H]2[C@H]13 (stereo not given in full),0.1,i,0.6,3.6,3.0,.
O=C(N/C(=C/C=C/c1ccccc1)C(=O)N1CCOCC1)c1ccccc1Br,-2.3,i,-3.0,1.0,5.0,.
Cc1ccccc1N1C(=O)CC(Sc2nnc(-c3ccccc3)o2)C1=O (stereo not given),-0.5,i,10.9,87.6*,0.8,54.1
SMILES,MC4R barr agon,Myeloid diff 2,MC4R antagonist,Granule exo inh,EBI2 antag,Exocytosis CP01
O=C(CCCc1nc(-c2ccc(Cl)cc2)no1)NC1CCCC1,-0.4,i,6.7,56.6*,-21.7,-12.9
Cc1ccc(-n2cc(-c3ccccc3)c3c(N4CCN(C)CC4)ncnc32)cc1,2.2,i,4.8,69.0*,9.3,6.8
CCN(CC)S(=O)(=O)c1ccc(Oc2ccccc2OC)cc1,0.7,i,0.8,68.8*,-5.0,-3.3
CC(Oc1ccccc1)C(=O)N1CCC2(CC1)CC(=O)c1ccccc1O2 (stereo not given),-0.8,i,2.1,-3.8,13.2,.
Cc1cc(O)c(-c2cc(C(=O)NCCc3ccc(S(N)(=O)=O)cc3)[nH]n2)cc1C,0.9,i,7.3,0.9,17.6,.
O=C(CCS(=O)(=O)c1ccccc1)N(CCCN1CCOCC1)c1nc2ccc(F)cc2s1,-3.5,?,14.5,58.4*,19.9,-7.3
Cc1cccc2c1nc(-c1ccccc1)n1cnnc21,0.1,i,13.7,-1.1,-0.9,.
COc1cc(OC)c(OC)cc1/C=C1\Oc2cc(OCC(=O)N3Cc4ccccc4C[C@H]3C(=O)O)ccc2C1=O,-0.3,i,-6.9,-1.3,-0.3,.
CCOC(=O)c1ccc(NC(=O)c2ccc(CN3CCc4ccccc4C3)cc2)cc1,1.2,i,0.4,70.3*,-6.2,-12.1
Cc1ccc(S(=O)(=O)N2CCN(C(=O)c3ccccn3)CC2)c(C)c1,-1.4,i,8.7,1.0,-9.4,.
Cc1cc(NC(=O)c2nn(C)c(C)c2Br)no1,-2.1,i,2.7,-0.2,0.0,.
CCC(C(=O)n1cccc1C#N)c1ccccc1C (stereo not given),-0.4,i,5.0,70.0*,-37.1,-5.1
O=C(C1=C[C@@H](c2coc3ccccc3c2=O)C[C@@H](OCCCCO)O1)N1CCOCC1,-2.0,i,4.1,66.1*,-8.0,-14.1
Cc1noc(C)c1S(=O)(=O)N(CC(=O)NCCc1ccccc1)c1ccc(C(C)C)cc1,5.1,i,7.2,56.2*,12.4,-14.0
Cc1noc(C)c1S(=O)(=O)NC(=O)C1(C)CCN1C(=O)Cc1ccc(-c2ccccc2)cc1 (stereo not given),-0.1,i,9.4,3.7,8.1,.
O=C(C[C@H]1C/C=C\C[C@H](Cc2ccc(F)cc2)C(=O)O[C@@H](c2ccccc2)CNC1=O)N[C@@H](CO)Cc1ccccc1,-1.8,i,10.3,56.0*,-22.6,-4.0
N#Cc1cccc(NCC(=O)Nc2ccc3c(c2)OCCO3)c1,-2.6,i,2.5,0.7,-3.5,.
N#Cc1ccsc1NC(=O)CCN1CCN(C(c2ccccc2)c2ccccc2)CC1,7.0,i,14.6,77.2*,7.2,-9.5
CC(C)C(=O)OC/C(O)=C(\C#N)c1nc2ccccc2[nH]1,-2.0,i,3.1,-0.8,-2.7,.
C(=N\Nc1nc2ccccc2[nH]1)/c1ccccn1,-1.0,i,1.5,-0.7,-20.9,.
COC(C/C=C/[C@H](O)[C@@H](C)OCc1ccccc1)OC,-1.6,i,8.3,96.4*,-6.9,-4.9
Cc1cccc(C)c1NC(=O)CNC(=O)CCCc1c[nH]c2ccccc12,-1.0,i,3.8,-5.1,-0.9,.
Cc1ccc(-c2noc(CCCC(=O)NCC3CCCO3)n2)cc1 (stereo not given),-1.2,.,0.2,-2.4,1.6,.
